Measurements collected from several papers.
Compare with care: the assays were run in different laboratories.
Target: 3-phosphoinositide-dependent protein kinase 1 (PDPK1, Homo sapiens, UniProt O15530)
Mode: inhibitor

SMILES	test	setting	inhibition [%]
CCCS(=O)(=O)Nc1ccc(F)c(C(=O)c2c[nH]c3ncc(-c4ccc(Cl)cc4)cc23)c1F	enzyme activity	1 µM	< 10
COc1cc2ncnc(Nc3ccc(Oc4ccccc4)cc3C)c2cc1OC	enzyme activity	1 µM	-2
O=C(CSc1nc2nccnc2c(=O)n1CCc1ccccc1)Nc1nccs1	enzyme activity	10 µM	11
Cc1ccc(Nc2nccc(N(C)c3ccc4c(C)n(C)nc4c3)n2)cc1S(N)(=O)=O	enzyme activity	0.3 µM	5
CSc1nc(C)c(-c2ccnc(Nc3ccc(N4CCOCC4)cc3)c2)[nH]1	enzyme activity	10 µM	41.3
CCCCNc1ncc2c(-c3ccc(F)cc3)nn(C[C@H]3CC[C@H](N)CC3)c2n1	target engagement in cells, chemoproteomics	20 mM	7.1
Nc1ncc2cc(-c3c(Cl)cccc3-c3cccnc3)c(N3C[C@@H]4[C@@H](N)[C@@H]4C3)nc2n1	enzyme activity, FRET	25 µM	0
COc1cccc2c(NCc3ccccc3)nc(-n3c(N)nc4ccccc43)nc12	target engagement in cells, chemoproteomics	20 mM	-5.3
COc1cc(C[C@H]2C(=O)OC[C@@H]2Cc2ccc(OC)c(OC)c2)ccc1O	enzyme activity, ADP detection	100 µM	18.6
CN(c1ncccc1CNc1nc(Nc2ccc3c(c2)CC(=O)N3)ncc1C(F)(F)F)S(C)(=O)=O	enzyme activity	1 µM	36
CNC(=O)c1cc(Oc2ccc(NC(=O)Nc3ccc(Cl)c(C(F)(F)F)c3)cc2)ccn1	enzyme activity	0.3 µM	-2
CN(C)C1CCN(CC#Cc2nn(C3CCCC3)c3nc(NCc4ccccc4)ncc23)C1 (stereo not drawn)	enzyme activity, FRET	0.1 µM	0
